These results are taken from ChEMBL document CHEMBL1125559, “Analogues of platelet activating factor. 7. Bis-aryl amide and bis-aryl urea receptor antagonists of PAF” (J Med Chem, 1992).

pIC50: −log10 of the molar value.

The term pIC50 denotes −log10 of the IC50, conventionally taken in molar units. The Inhibition is the percentage by which the read-out fell short of the control. Low values mean a weak effect, high ones a strong effect.

The species entered for data set [1] is Oryctolagus cuniculus. Nature of the data set: Concentration required to inhibit PAF (5*10e-8 M) induced platelet aggregation in rabbit platelet rich plasma(PRP) by 50%. Type of data set: functional, organism-based. The method in brief: (§1)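 Rabbit PRP came from blood spun at 800 rpm for 15 min at room temperature, with platelet counts of 350 000–550 000/µL. PRP was equilibrated 1–2 min at 37 °C in an aggregometer. It was preincubated 5 min with test compound (final 10^-8 to 10^-5 M; methanol stock diluted in saline) or saline, then challenged with L-C16-PAF. IC50 was taken from concentration–response curves of aggregation magnitude and averaged over separate determinations.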

The subject of data set [2] is Mus musculus. Nature of the data set: Compound was evaluated for PAF-induced lethality in mouse (intraperitoneally at a dose of 1.0 mg/kg in saline 0.5 hr before lethal intravenous PAF challenge 75-150 mg/kg). Type of data set: ADME, organism-based. Details: dose 1 mg/kg, route intraperitoneal; call rule not given here. Conditions: in vivo. The method in brief: (§2)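 Female Swiss-Webster mice (20-25 g) received test compound ip in saline (10 mL/Kg); controls got saline alone. The PAF dose was chosen daily from small pilot groups. Survival was scored at 1.5 h and recorded as dead/total.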

Data set [3] concerns Mus musculus. Put plainly: Compound was evaluated number of mouse dead out of total (intraperitoneally at a dose of 1.0 mg/kg in saline 0.5 hr before lethal intravenous PAF challenge 75-150 mg/kg)''; 6/12. Details: dose 1 mg/kg, route intravenous. Type of data set: ADME, organism-based. Conditions: in vivo. In a few lines:
as §2

In data set [4] the test system is Mus musculus. Nature of the data set: Compound was evaluated for PAF-induced lethality in mouse (intraperitoneally at a dose of 1.0 mg/kg in saline 0.5 hr before lethal intravenous PAF challenge 75-150 mg/kg); 5/12. Type of data set: ADME, organism-based. Details: dose 1 mg/kg, route intravenous. Conditions: in vivo. The method in brief: as §2
Data set [5] has as its system Mus musculus. Put plainly: Compound was evaluated for PAF-induced lethality in mouse (intraperitoneally at a dose of 1.0 mg/kg in saline 0.5 hr before lethal intravenous PAF challenge 75-150 mg/kg); 14/24. It is filed as ADME, organism-based. Details: dose 1 mg/kg. As to conditions: in vivo. In a few lines: as §2
Data set [6] has as its system Mus musculus. Nature of the data set: Compound was evaluated for PAF-induced lethality in mouse (intraperitoneally at a dose of 1.0 mg/kg in saline 0.5 hr before lethal intravenous PAF challenge 75-150 mg/kg); 11/14. It is filed as ADME, organism-based. As to conditions: in vivo. Details: dose 1 mg/kg. The method in brief: as §2
The species named for data set [7] is Oryctolagus cuniculus. Put plainly: Concentration required to inhibit PAF (5*10e-8 M) induced platelet aggregation in rabbit platelet rich plasma(PRP) by 50% at 10 uM. Type of data set: functional.
Data set [8] is filed under the species Oryctolagus cuniculus. Nature of the data set: Concentration required to inhibit PAF (1*10e-7 M) induced platelet aggregation in rabbit platelet rich plasma(PRP) by 50%. Type of data set: functional, organism-based. In a few lines:
as §1

Data set [9] concerns Mus musculus. Put plainly: Compound was evaluated number of mouse dead out of total (intraperitoneally at a dose of 1.0 mg/kg in saline 0.5 hr before lethal intravenous PAF challenge 75-150 mg/kg); 6/12. It is filed as ADME, organism-based. Details: dose 1 mg/kg, route intravenous. Conditions: in vivo. In a few lines: as §2
In data set [10] the test system is Mus musculus. Nature of the data set: Compound was evaluated for PAF-induced lethality in mouse (intraperitoneally at a dose of 1.0 mg/kg in saline 0.5 hr before lethal intravenous PAF challenge 75-150 mg/kg); 10/17. As to conditions: in vivo. It is filed as ADME, organism-based. Details: dose 1 mg/kg. The method in brief: as §2
For data set [11], the species on record is Oryctolagus cuniculus. Nature of the data set: Concentration required to inhibit PAF (5*10e-8 M) induced platelet aggregation in rabbit platelet rich plasma(PRP) by 50% at 10 uM; NI= No inhibition. Type of data set: functional, organism-based.
The subject of data set [12] is Mus musculus. Put plainly: Compound was evaluated for PAF-induced lethality in mouse (intraperitoneally at a dose of 1.0 mg/kg in saline 0.5 hr before lethal intravenous PAF challenge 75-150 mg/kg); 12/39. It is filed as ADME, organism-based. Details: dose 1 mg/kg. Conditions: in vivo. In a few lines:
as §2

`CCCCCCCCCCCCCCOc1ccc(CN(C(C)=O)c2ccc(C[n+]3csc(C)c3)cc2)cc1`: in data set [1], the pIC50 is 5.68.
On the same count and under the same terms, then `CCCCCCCCCCCCCCOc1ccc(CNC(=O)c2cccc(C[n+]3csc(C)c3)c2)cc1`, with 6.40.
Same read-out and setting: then `CCCCCCCCCCCCCCCCOc1ccc(OCC(=O)Nc2ccccc2C[n+]2csc(C)c2)cc1`, with 4.95.
The same measure, in the same setting: the value for `CCCCCCCCCCCCCCOc1c(C)cc(CN(C(C)=O)c2cccc(C[n+]3csc(C)c3)c2)cc1C` was 6.15.
As for `CCCCCCCCCCCCCCOc1ccc(CC(=O)Nc2cccc(C[n+]3csc(C)c3)c2)cc1.[Br-]`, in data set [2], the Lethality is 50%. Further, the Dead/total in data set [3] was 6. The compound further had a pIC50 in data set [1] of 6.51.
As to `CCCCCCCCCCCCCCOc1ccc(CCC(=O)Nc2cccc(C[n+]3csc(C)c3)c2)cc1.[Br-]`, in data set [2], the Lethality was 50%. The compound also displayed a Dead/total in [4] of 5. Besides, in [1], the pIC50 was 5.14.
The compound `CCCCCCCCCCCCCCOc1ccc(CNC(=O)c2cccc(C[n+]3csc(C)c3)c2)cc1C(C)(C)C` gave a pIC50 in data set [1] of 5.46.
In turn, `CCCCCCCCCCCCCCOc1ccc(CCCN(C(C)=O)c2cccc(C[n+]3csc(C)c3)c2)cc1.[Br-]` showed a Lethality in [2] of 58%. The Dead/total in data set [5] was 14. The same compound gave a negative-log IC50 (pIC50) in data set [1] of 5.51.
As for `CCCCCOc1c(OC)cc(CN(C(C)=O)c2cccc(C[n+]3csc(C)c3)c2)cc1OC`, the pIC50 in data set [1] is 5.64.
Compound `CCCCCCCCCCCCCCOc1ccc(CN(C(=O)CCC)c2cccc(C[n+]3csc(C)c3)c2)cc1.[Br-]` registered a Lethality in data set [2] of 79%. Moreover, the Dead/total in [6] stood at 11. The compound further gave a negative-log IC50 (pIC50) in data set [1] of 6.59.
`CCCCCCCCCCCCCCOc1cccc(CC(=O)Nc2ccccc2C[n+]2csc(C)c2)c1.[Br-]`: in data set [7], the Inhibition came to 23%.
In [8], `CCCCCCCCCCCCCCOc1ccc(CN(C(C)=O)c2cccc(C[n+]3csc(C)c3)c2)cc1C(C)(C)C` gave a negative logarithm of the IC50 (pIC50) of 6.46.
`CCCCCCCCCCCCCCOc1cccc(CN(C(C)=O)c2cccc(C[n+]3csc(C)c3)c2)c1`: the negative-log IC50 (pIC50) in [1] is 6.13.
`CCCCCCCCCCCCOc1ccc(CC(=O)Nc2cccc(C[n+]3csc(C)c3)c2)cc1.[Br-]` had a Lethality in [2] of 55%. Moreover, the Dead/total in [9] stood at 6. For the same compound, the negative-log IC50 (pIC50) in data set [1] was 5.54.
`CCCCCCCCCCCCCCOc1cccc(C(=O)Nc2cccc(C[n+]3csc(C)c3)c2)c1` had a negative logarithm of the IC50 (pIC50) in data set [1] of 5.38.
Still for that read-out and setting: the value for `CCCCCCCCCCCCCCOc1ccc(CNC(=O)c2cccc(C[n+]3csc(C)c3)c2)cc1OC` was 6.02; that for `CCCCCCCCCCCCCCCCOc1ccc(CC(=O)Nc2cccc(C[n+]3csc(C)c3)c2)cc1` was 5.28; that for `CCCCCCCCCCCCCCOc1ccc(NC(=O)c2cccc(C[n+]3csc(C)c3)c2)cc1` was 5.57.
`CCCCCCCCCCCCCCOc1ccc(CN(C(C)=O)c2cccc(C[n+]3csc(C)c3)c2)cc1Cl.[Br-]` showed a Lethality in [2] of 59%. The compound further gave a Dead/total in [10] of 10. In data set [1], this compound gave a pIC50 of 6.89.
On to `CCCCCCCCCCCCCCOc1ccc(CC(=O)Nc2ccccc2C[n+]2csc(C)c2)cc1.[Br-]`, for which the IC50 entry in data set [11] is recorded as “Not Active”.
`CCCCCCCCCCCCCCOc1c(OC)cc(CN(C(C)=O)c2cccc(C[n+]3csc(C)c3)c2)cc1OC` had a pIC50 in [1] of 6.24.
The compound `CCCCCCCCCCCCCCOc1ccc(CNC(=O)c2ccc(C[n+]3csc(C)c3)cc2)cc1.[Br-]` gave a Lethality in data set [2] of 31%. The Dead/total in data set [12] is 12. Besides, the negative logarithm of the IC50 (pIC50) in data set [1] was 5.54.
